The record followed here is ChEMBL document CHEMBL1134545, “Design, synthesis, DNA binding, and biological evaluation of water-soluble hybrid molecules containing two pyrazole analogues of the alkylating cyclopropylpyrroloindole (CPI) subunit of the antitumor agent CC-1065 and polypyrrole minor groove binders” (J Med Chem, 2001).

Converted amounts (≈) assume the structure as drawn. A value given as a limit tells only on which side of the number the result lay.

Test [1] concerns CCRF-CEM. The test can be described thus: In vitro antitumor activity against Human T-lymphoblast (CEM) cell lines. Type of test: functional, cell-based. Put shortly:
(§1)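 Cells seeded at 250 000-300 000 cells/mL and exposed to a range of compound concentrations. Incubation for 2-3 days at 37 °C, followed by Coulter counter cell counts. IC50 is the concentration that lowers cell number by 50%. Reported as mean ± SE from dose-response curves of at least three independent experiments.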

Test [2] deals with FM3A. Put plainly: In vitro antitumor activity against Murine mammary carcinoma (FM3A) cell lines. Type of test: functional, cell-based. Conditions: Mus musculus. Put shortly: as §1
The subject of test [3] is Daudi. The test can be described thus: In vitro antitumor activity against Human B-lymphoblast (Daudi) cell lines. Type of test: functional, cell-based. In a few lines:
as §1

Test [4] deals with MOLT-4. The test can be described thus: In vitro antitumor activity against Human T-lymphoblast (Molt/4) cell lines. Type of test: functional, cell-based. In a few lines: as §1
Test [5] deals with L1210. The test can be described thus: In vitro antitumor activity against Murine leukemia (L1210) cell lines. It is filed as functional, cell-based. The settings on record: Mus musculus. Put shortly: as §1
Test [6] relates to E6SM. The test can be described thus: Antiviral activity against […] in E6SM cell cultures. Type of test: functional. The settings on record: Homo sapiens. In a few lines:
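E6SM cells grown in MEM with 10% inactivated FCS, 2 mM L-glutamine and 0.3% NaHCO3, infected, then treated with varying compound concentrations. MIC is the concentration reducing virus-induced cytopathogenicity by 50%, recorded once CPE reached completion in untreated infected controls.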

The test system of test [7] is E6SM. Put plainly: Minimum cytotoxic concentration required to cause a microscopically detectable alteration of normal cell morphology. Type of test: functional. The settings on record: Homo sapiens. Put shortly:
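E6SM cell cultures exposed to compound for the same duration as the antiviral assays. Cells examined under a microscope. MCC is the lowest concentration causing detectable alteration of normal cell morphology.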

The test system of test [8] is E6SM. Put plainly: Antiviral activity against Vaccinia virus in E6SM cell cultures. It is filed as functional. Conditions: Homo sapiens. Put shortly:
(§2)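 Confluent E6SM cells, grown in MEM with 10% inactivated FCS, 2 mM L-glutamine and 0.3% NaHCO3, inoculated with 100 CCID50 per well. After 1 or 2 h, residual virus removed. Cells then incubated in MEM with 2% FCS and varying compound concentrations for 3 days. MIC is the concentration reducing virus-induced cytopathicity by 50% versus untreated control, read when control CPE complete.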

Test [9] relates to E6SM. The test can be described thus: Antiviral activity against herpes simplex virus-1 TK-KOS ACV (HSV-1) in E6SM cell cultures. Type of test: functional. The settings on record: Homo sapiens. Put shortly: as §2
In test [10] the test system is E6SM. Put plainly: Antiviral activity against herpes simplex virus-1 TK-VMW 1837 (HSV-1) in E6SM cell cultures. Type of test: functional. The settings on record: Homo sapiens. In a few lines: as §2
The subject of test [11] is E6SM. The test can be described thus: Antiviral activity against herpes simplex virus-1 KOS (HSV-1) in E6SM cell cultures. It is filed as functional. Conditions: Homo sapiens. In a few lines:
as §2

Test [12] deals with E6SM. Put plainly: Antiviral activity against herpes simplex virus-2 G (HSV-2) in E6SM cell cultures. It is filed as functional. The settings on record: Homo sapiens. Put shortly:
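Confluent E6SM cells (MEM, 10% inactivated FCS) were infected with HSV-2 strain G at 100 CCID50 per well. After 1 or 2 h, residual virus was removed and the cells were incubated in MEM with 2% FCS and varying compound concentrations. MIC is the concentration reducing cytopathicity by 50%, recorded when control infected cultures reached full CPE (3 days).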

The subject of test [13] is L1210. The test can be described thus: Cytotoxicity against L1210 leukemia cells. It is filed as functional, cell-based. Conditions: Mus musculus. In a few lines: as §1

Consider `Cc1n[nH]c2c(O)cc3c(c12)C(CCl)CN3C(=O)c1cc(C(=O)Nc2cc(C(=O)NCCC(=N)N)n(C)c2)n(C)n1` (stereo not given), for which the IC50 worked out at 230 nM in test [1]; 1600 nM in [2]; 150 nM in test [3]; 340 nM in test [4]; 58 nM in test [5].
For the compound `Cn1cc(NC(=O)c2cc(NC(=O)c3cc(C(=O)N4CC(CCl)c5c4cc(O)c4c5cnn4Cc4ccccc4)nn3C)cn2C)cc1C(=O)NCCC(=N)N` (stereo not given), the IC50 was found to be 210 nM in test [1]; 5600 nM in [2]; 38 nM in [3]; 160 nM in test [4]; 600 nM in test [5].
Regarding `Cc1n[nH]c2c(O)cc3c(c12)C(CCl)CN3C(=O)c1cc(C(=O)Nc2cc(C(=O)Nc3cc(C(=O)NCCC(=N)N)n(C)c3)n(C)c2)n(C)n1` (stereo not given), the IC50 came to 39 nM in test [1]; 190 nM in test [2]; 22 nM in test [3]; 45 nM in test [4]; 19 nM in test [5].
Turning to `Cn1cc(NC(=O)c2cc(C(=O)N3CC(CCl)c4c3cc(O)c3c4cnn3Cc3ccccc3)nn2C)cc1C(=O)NCCC(=N)N` (stereo not given), the IC50 in [1] is 70 nM; in test [2], 4000 nM; in test [3], 11 nM; in [4], 130 nM; in test [5], 240 nM.
As for `Cn1cc(NC(=O)c2cc(NC(=O)c3cc(NC(=O)c4cc(C(=O)N5CC(CCl)c6c5cc(O)c5c6cnn5Cc5ccccc5)nn4C)cn3C)cn2C)cc1C(=O)NCCC(=N)N` (stereo not given), the IC50 amounted to 400 nM in test [1]; 19300 nM in test [2]; 100 nM in test [3]; 310 nM in test [4]; 400 nM in test [5].
For the compound `Cc1n[nH]c2c(O)cc3c(c12)C(CCl)CN3C(=O)c1cc(C(=O)Nc2cc(C(=O)Nc3cc(C(=O)Nc4cc(C(=O)NCCC(=N)N)n(C)c4)n(C)c3)n(C)c2)n(C)n1.Cl` (stereo not given), the MIC in [6] was > 0.16 µg/mL; in test [8], 0.019 µg/mL; in [9], > 0.16 µg/mL; in test [10], > 0.16 µg/mL; in test [11], > 0.16 µg/mL; in test [12], 0.16 µg/mL. In addition, the IC50 in [1] amounted to 71 nM; in test [2], 31 nM; in test [3] it was 8.8 nM; in test [4], 17 nM; in [5] it was 7.4 nM. Also, the MCC in [7] is 0.8 µg/mL.
For `Cc1n[nH]c2c(O)cc3c(c12)C(CCl)CN3C(=O)OC(C)(C)C` (stereo not given), the MIC in test [6], in test [9], in test [10], in test [11] and in test [12] was > 1.6 µg/mL in each case. The IC50 in test [1] stood at 1260 nM; in test [2], 1400 nM; in test [3], 680 nM; in test [4] it was 1740 nM; in test [5], 520 nM. For the same compound, the MCC in test [7] was determined as 8 µg/mL.
Consider `CC(C)(C)OC(=O)N1CC(CCl)c2c1cc(O)c1c2cnn1Cc1ccccc1` (stereo not given), for which the IC50 in test [1] turned out to be 6720 nM; in [2], 18300 nM; in test [3], 7520 nM; in test [4] it was 8550 nM; in test [5], 2710 nM.
For the compound `Cc1nn(Cc2ccccc2)c2c1C13CC1CN(C(=O)OC(C)(C)C)C3=CC2=O` (racemic), inhibition in [13] was half-maximal at 3060 nM (IC50).
Turning to `Nc1nc2c(ncn2COCCO)c(=O)[nH]1` [ACYCLOVIR], the MIC is > 400 µg/mL in test [6]; 48 µg/mL (≈ 213 µM) in [9]; 0.384 µg/mL (≈ 1.71 µM) in [10]; 0.077 µg/mL (≈ 0.342 µM) in [11]; 0.077 µg/mL (≈ 0.342 µM) in [12]. In addition, the MCC in test [7] is > 400 µg/mL.
On to `O=c1[nH]c(=O)n([C@H]2C[C@H](O)[C@@H](CO)O2)cc1/C=C/Br` [BRIVUDINE], for which the MIC in test [6] was > 400 µg/mL; in test [8] it was 0.077 µg/mL (≈ 0.231 µM); in test [9] it was 240 µg/mL (≈ 720 µM); in test [10] it was 0.128 µg/mL (≈ 0.384 µM); in test [11], 0.015 µg/mL (≈ 0.045 µM); in [12], 240 µg/mL (≈ 720 µM). Besides, the MCC in [7] is > 400 µg/mL.
On to `Nc1nc2c(ncn2COC(CO)CO)c(=O)[nH]1` [GANCICLOVIR], for which the MIC was > 100 µg/mL in test [6]; 1.92 µg/mL (≈ 7.52 µM) in [9]; 0.019 µg/mL (≈ 0.0744 µM) in [10]; 0.004 µg/mL (≈ 0.0157 µM) in test [11]; 0.004 µg/mL (≈ 0.0157 µM) in test [12]. In addition, the MCC in [7] was > 100 µg/mL.
For `NC(=O)c1ncn([C@@H]2O[C@H](CO)[C@@H](O)[C@H]2O)n1` [RIBAVIRIN], the MIC turned out to be 48 µg/mL (≈ 197 µM) in test [6]; 16 µg/mL (≈ 65.5 µM) in test [8]; 240 µg/mL (≈ 983 µM) in test [9]; 240 µg/mL (≈ 983 µM) in test [10]; 240 µg/mL (≈ 983 µM) in [11]; 48 µg/mL (≈ 197 µM) in [12]. In addition, the MCC in [7] is > 400 µg/mL.
